# WNV NS2B-NS3 inh: inhibitors of WNV NS2B-NS3 protease, primary screen, biochemical, fluorogenic substrate | fluorogenic substrate Ex360/Em465; hits give low values | z-score (test concentration not listed) | 65,000 compounds, 0.18% hits | AID 577, 2007; in the data active means z-score below about -3
# ROCK2 blocker: inhibitors of human ROCK2 kinase, primary screen, biochemical, high-throughput, luminescence. inhibition, % at 6 µM. purified ROCK2, Kinase-Glo ATP depletion luminescence. AID 604, 2007. 60,000 compounds, 0.35% hits. Rho-associated protein kinase 2 (Homo sapiens), O75116;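 active means inhibition above the screen-wide mean inhibition plus 3 SD, cut at about 18% in these data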
# PKA inh: inhibitors of human PKA kinase activity, primary screen, biochemical, ATP-depletion luminescence, Kemptide substrate; cAMP-dependent protein kinase catalytic subunit alpha (Homo sapiens), P17612; PKA Kemptide phosphorylation, Kinase-Glo ATP luminescence; inhibition, % at 6 µM; 65,000 compounds, 0.1% hits; AID 524, 2006;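 active means inhibition above the screen-wide mean inhibition plus 3 SD, cut at about 21% in these data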
# JNK3 blocker: JNK3 kinase activity inhibitors, primary screen, biochemical, human, purified enzyme. inhibition, % at 8 µM. Mitogen-activated protein kinase 10 (Homo sapiens), P53779. HTS. AID 746, 2007. 60,000 compounds, 0.61% hits; in the data active means inhibition above about 17%
# Target sequence (P53779 whole entry, looked up): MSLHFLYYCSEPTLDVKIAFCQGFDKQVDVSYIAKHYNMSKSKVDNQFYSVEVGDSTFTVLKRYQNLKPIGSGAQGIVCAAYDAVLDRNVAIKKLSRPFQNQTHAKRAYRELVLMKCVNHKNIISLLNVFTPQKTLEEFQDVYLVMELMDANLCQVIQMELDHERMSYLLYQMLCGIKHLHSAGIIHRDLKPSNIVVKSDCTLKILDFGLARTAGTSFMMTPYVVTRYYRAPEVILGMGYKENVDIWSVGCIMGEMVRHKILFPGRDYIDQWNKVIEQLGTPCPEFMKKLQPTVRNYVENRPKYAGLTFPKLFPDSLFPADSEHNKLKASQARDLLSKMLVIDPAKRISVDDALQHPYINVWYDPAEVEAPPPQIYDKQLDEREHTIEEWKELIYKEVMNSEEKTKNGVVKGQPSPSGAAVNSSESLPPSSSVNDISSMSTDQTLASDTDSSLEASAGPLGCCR
# SF-1 act: activators of human SF-1, primary screen, cell-based, CHO-K1, Gal4-SF-1 LBD, luciferase luminescence | CHO-K1 Gal4-SF-1 LBD luciferase reporter; % increase over DMSO SF-1-specific signal | Steroidogenic factor 1 (Homo sapiens), Q13285 | 65,000 compounds, 1.9% hits | activation, % at 10 µM | AID 522, 2006;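 active means activation above the mean activation of all tested compounds plus 3 SD, cut at about 50% in these data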
#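 Material: CHO-K1 cells with Gal4–hSF-1 LBD chimera plus Gal4-driven luciferase / Input: 4,000 CHO-K1 cells per well / Incubation: compound exposure 20 h at 37 °C / Signal: luminescence read 15 min after SteadyLite luciferase reagent, after room-temperature equilibration / Read-out: percent activation versus DMSO / Benchmarks: DMSO negative control and −SF1 background wells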
# RORa activator: activators of orphan receptor RORA, primary screen, cell-based, luminescence. CHO-K1 Gal4-RORA LBD luciferase reporter; percent increase over mock-subtracted basal signal. activation, % at 10 µM. 65,000 compounds, 1.5% hits;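 active means activation above the mean of all tested compounds plus 3 SD, cut at about 49% in these data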
# Numbers stand for hits; – = inactive; · = no result given. This is a sample that favours compounds with a hit; in the whole collection about 3.4% have one here.
SMILES,WNV NS2B-NS3 inh,ROCK2 blocker,PKA inh,JNK3 blocker,SF-1 act,RORa activator
CC1CCN(S(=O)(=O)c2ccc(S(=O)(=O)NCC3COCCO3)cc2)CC1 (stereo not given),–,–,–,–,–,–
CC(C)(C)n1ncc2c(=O)n(CC(=O)NC3CCCCC3)cnc21,–,–,–,–,68.3,–
O=c1c(-c2ccc(F)cc2)coc2cc(O)ccc12,–,–,–,–,63,84
Cc1cccc(/N=C/c2c(O)[nH]c3ccccc23)n1,–,–,–,29.9,102.7,85.9
Cc1csc2nc(CNC(=O)C3CC=CCC3C(=O)O)cn12 (stereo not given),-4.3,–,–,–,–,–
O=C(NCc1ccco1)Nc1ccc(Br)cc1Cl,–,–,–,–,60,57
Nc1nnc(SCCOc2ccc(Br)cc2)s1,–,–,–,–,–,–
COc1ccc(-c2nnc(NC(=O)C(C)C)o2)cc1,–,–,–,–,–,–
COc1ccc(COC(=O)C2=C(C)NC(=O)NC2c2ccc(O)c(OC)c2)cc1 (stereo not given),–,–,–,27.3,–,–
O=C(Nc1ccc(Cl)c(Cl)c1)c1ccncc1,–,·,·,·,·,·
COc1ccc(S(=O)(=O)N2Cc3ccccc3CC2C(=O)Nc2nccs2)cc1OC (stereo not given),–,–,–,–,71,–
CCOC(=O)c1sc2nc(N3CCOCC3)c3c(c2c1N)CCCC3,–,–,–,–,–,–
O=c1oc2ccccc2cc1-c1nnc(-c2cccc(Br)c2)o1,–,–,–,–,53,–
Cc1ccc(-c2noc(-c3cccs3)n2)cc1,–,–,–,–,–,–
Cn1c(CSc2nc3ccccc3s2)nc2ccccc21,–,–,–,–,71,–
Cc1ccc(C(c2nnnn2CCC(C)C)N2CCN(C)CC2)cc1 (stereo not given),–,–,–,–,–,–
COc1ccc2nc(/N=C\N(C)C)sc2c1,–,–,–,–,–,–
CCCCC1CCC(c2nc(-c3ccccn3)no2)CC1 (stereo not given),–,–,–,–,52.4,–
Cc1ccc(O)c(N=CC2=C(O)c3ccccc3C2=O)c1,–,–,–,–,–,–
CN(C)c1ccc(NC(=O)c2ccc(COc3cccc(Cl)c3)o2)cc1,–,·,–,·,–,73
CC#CCCCC(=O)Nc1cccc(C(=O)O)c1,–,–,–,–,–,56
Cc1ccc(NC(=O)C2C3CC4OC(=O)C2C4C3)cc1Cl (stereo not given),-6.43,–,–,–,–,–
O=P(CCC(F)(F)F)(CCC(F)(F)F)CCC(F)(F)F,–,·,·,·,·,·
Cc1ccccc1-n1c(C)nc2ccccc21,–,–,–,–,–,–
CC(=O)N1CCc2cc(Br)cc(S(=O)(=O)NCC3CCCO3)c21 (stereo not given),–,–,–,–,–,–
SMILES,WNV NS2B-NS3 inh,ROCK2 blocker,PKA inh,JNK3 blocker,SF-1 act,RORa activator
CC(=O)Nc1ccc(C(=O)OCCC(C)C)cc1,–,–,–,–,–,51
Cc1cc(C(=O)CSc2nnnn2-c2ccccc2)c(C)n1CC1CCCO1 (stereo not given),–,–,–,–,68,–
CC(=O)c1sc(Nc2ccccn2)nc1C,–,–,–,23,–,–
Cc1ccccc1-c1nnc(-c2ccc(Br)cc2)o1,–,–,–,–,77,–
c1ccc(OCCOc2ncnc3sccc23)cc1,–,–,–,–,53,–
COc1ccccc1Oc1coc2cc(O)ccc2c1=O,–,–,–,–,–,–
O=C(c1ccco1)N(CCCN1CCOCC1)c1nc(-c2ccc(Cl)cc2)cs1,-3.11,–,–,–,–,–
CCn1c(=O)c2cc(S(=O)(=O)NC3CCCCC3)ccc2n(CC)c1=O,–,–,–,–,–,–
Fc1ccccc1OCCSc1nnnn1-c1ccccc1,–,–,–,–,–,–
